This note sets out measurements from ChEMBL document CHEMBL4251591, “Primaquine hybrids as promising antimycobacterial and antimalarial agents” (Eur J Med Chem, 2018).

≈ marks a conversion by molar mass, not a printed value.

The subject of experiment [1] is Mycobacterium tuberculosis. The experiment in a line: Antimycobacterial activity against Mycobacterium tuberculosis H37Ra ATCC 25177 after 7 days by Alamar Blue assay. The conditions noted are these: H37Ra ATCC 25177, 168 h. It counts as functional. Put shortly:
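Log-phase culture washed and resuspended in supplemented Middlebrook 7H9GC broth, adjusted to McFarland No. 1, then diluted 1:20. Equal volumes of culture and DMSO-prepared compound dilutions were tested in duplicate for 7 days. 10% AlamarBlue was added, with 570/600 nm readings for background and after 24 h reincubation. Blue meant no growth, pink meant growth. MIC was the lowest concentration without visible growth.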

In experiment [2] the test system is Mycobacterium avium complex sp. Briefly: Antimycobacterial activity against Mycobacterium avium complex CIT19/06 clinical isolate after 5 days by Alamar Blue assay. The conditions noted are these: CIT19/06, 120 h. It is filed as functional. Background: Resazurin is reduced to fluorescent resorufin, in cell work by metabolically active cells.
Experiment [3] relates to Mycobacterium avium. Briefly: Antimycobacterial activity against Mycobacterium avium subsp. paratuberculosis CIT03 clinical isolate after 11 days by Alamar Blue assay. Particulars: CIT03, 264 h. It is filed as functional.
The subject of experiment [4] is L6. Briefly: Cytotoxicity against rat L6 cells after 70 hrs by Alamar Blue-based assay. It counts as cell-based. The conditions noted are these: L6, 70 h. Put shortly:
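Rat skeletal myoblast L-6 cells, 4000 per well, in RPMI 1640 with 10% FBS and L-glutamine. Eleven 3-fold serial dilutions spanning 100 to 0.002 were tested for 70 h. Alamar Blue was then added for 2 h and fluorescence read at ex 536 / em 588 nm. IC50 came from linear regression of sigmoid curves, averaged over two replicate experiments, with podophyllotoxin as control.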

In experiment [5] the test system is Plasmodium berghei. Briefly: Antimalarial activity against liver stage of firefly luciferase-expressing Plasmodium berghei infected in human HuH7 cells measured after 48 hrs post parasite addition by luciferase-based luminescence assay. It is filed as functional, organism-based. Particulars: Huh-7, 48 h. Put shortly: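 HuH7 hepatoma cells seeded at 1.0 × 10^4 per well the day before infection. Drug-containing medium was added 1 h before 1.0 × 10^4 sporozoites, followed by centrifugation at 1800 × g for 5 min. Infection load was read by bioluminescence 48 h later, and host viability by CellTiter-Blue. IC50 came from nonlinear regression of normalized dose-response curves.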

Experiment [6] deals with HEK293. The experiment in a line: Cytotoxicity against human HEK293 cells. It is filed as cell-based.

One may read the MIC as the smallest concentration in the dilution series that meets the test's criterion for growth inhibition. A higher MIC goes with weaker potency. Broadly, the IC50 is the point on the concentration scale where inhibition reaches its midpoint. Read a low IC50 as inhibition by little substance. As for `COc1ccc(/C=C/C(=O)NCCCC(C)Nc2cc(OC)cc3cccnc23)cc1` (stereo unspecified), the MIC was found to be 64 µg/mL (≈ 153 µM) in experiment [1], 128 µg/mL (≈ 305 µM) in experiment [2] and 64 µg/mL (≈ 153 µM) in experiment [3]. The IC50 in experiment [4] is greater than 100 µg/mL.
Consider `COc1ccc(C(=NNC(=O)NNC(=O)NCCCC(C)Nc2cc(OC)cc3cccnc23)c2ccc(OC)cc2)cc1` (stereo unspecified), for which the MIC in experiment [1] stood at 2 µg/mL (≈ 3.34 µM); in experiment [2] it was 16 µg/mL (≈ 26.7 µM); in experiment [3] it was 4 µg/mL (≈ 6.67 µM). This compound gave an IC50 in experiment [5] of 0.0828 µM.
As for `COc1cc(NC(C)CCCNC(=O)Nc2cc(C(F)(F)F)cc(C(F)(F)F)c2)c2ncccc2c1` (stereo unspecified), the IC50 in experiment [6] was 7.67 µg/mL (≈ 14.9 µM).
`COc1cc(NC(C)CCCNC(=O)NNC(=O)Nc2ccc(C(F)(F)F)cc2)c2ncccc2c1` (stereo unspecified): the MIC in experiment [1], in experiment [2] and in experiment [3] was 128 µg/mL (≈ 254 µM) each time. The compound also had an IC50 in experiment [5] of 0.0749 µM.
Regarding `COc1cc(NC(C)CCCNC(=O)NNC(=O)Nc2ccc(F)cc2)c2ncccc2c1` (stereo unspecified), in experiment [5], the IC50 is 1.87 µM.
Regarding `COc1cc(NC(C)CCCNC(=O)Nc2ccc(Br)cc2)c2ncccc2c1` (stereo unspecified), the MIC amounted to 8 µg/mL (≈ 17.5 µM) in experiment [1], 16 µg/mL (≈ 35 µM) in experiment [2] and 16 µg/mL (≈ 35 µM) in experiment [3]. For the same compound, the IC50 in experiment [6] came to 200 µg/mL (≈ 437 µM).
`COc1cc(NC(C)CCCNC(=O)NNC(=O)Nc2ccc(Cl)cc2)c2ncccc2c1` (stereo unspecified): the MIC in experiment [1] is 128 µg/mL (≈ 272 µM); in experiment [2], 256 µg/mL (≈ 544 µM); in experiment [3] it was 128 µg/mL (≈ 272 µM). In experiment [5], this compound showed an IC50 of 0.042 µM.
As to `COc1cc(NC(C)CCCNC(=O)Nc2ccc(C(F)(F)F)cc2)c2ncccc2c1` (stereo unspecified), the MIC in experiment [1] came out at 4 µg/mL (≈ 8.96 µM); in experiment [2], 16 µg/mL (≈ 35.8 µM); in experiment [3], 8 µg/mL (≈ 17.9 µM). The compound further displayed an IC50 in experiment [6] of 200 µg/mL (≈ 448 µM).
For the compound `COc1cc(NC(C)CCCNC(=O)/C=C/c2cc(C(F)(F)F)cc(C(F)(F)F)c2)c2ncccc2c1` (stereo unspecified), the MIC is 16 µg/mL (≈ 30.4 µM) in experiment [1], 64 µg/mL (≈ 122 µM) in experiment [2] and 16 µg/mL (≈ 30.4 µM) in experiment [3]. The compound also yielded an IC50 in experiment [5] of 2.39 µM.
Turning to `COc1cc(NC(C)CCCNC(=O)/C(C)=C/c2ccccc2)c2ncccc2c1` (stereo unspecified), the IC50 in experiment [4] is greater than 100 µg/mL; in experiment [5] it was 0.724 µM.
As to `COc1cc(NC(C)CCCNC(=O)NNC(=O)NC(c2ccccc2)(c2ccccc2)c2ccccc2)c2ncccc2c1` (stereo unspecified), the MIC in experiment [1], in experiment [2] and in experiment [3] was 128 µg/mL (≈ 212 µM) each time. In experiment [4], the IC50 was greater than 65 µg/mL.
As to `COc1cc(NC(C)CCCNC(=O)NNC(=O)Nc2cccc(Br)c2)c2ncccc2c1` (stereo unspecified), the values for the MIC in experiment [1], in experiment [2] and in experiment [3] were 128 µg/mL (≈ 248 µM), 256 µg/mL (≈ 497 µM) and 128 µg/mL (≈ 248 µM), respectively. Further, the IC50 came out at 20 µg/mL (≈ 38.8 µM) in experiment [4] and 0.182 µM in experiment [5].
